{"source": "ChEMBL document CHEMBL3407441", "about": "“Design, synthesis and docking studies of novel thienopyrimidine derivatives bearing chromone moiety as mTOR/PI3Kα inhibitors” (Eur J Med Chem, 2015)", "key": {"[1]": {"biological_target": "T1, Serine/threonine-protein kinase mTOR (Homo sapiens, UniProt P42345)", "assay": "Inhibition of mTOR kinase (unknown origin) using ULight-4E-BP1 as substrate after 1 hr by TR-FRET assay"}, "[2]": {"assay": "Cytotoxicity against human H460 cells after 72 hrs by MTT assay", "assay_type": "functional, cell-based", "details": "NCI-H460, 72 h", "method_in_brief": "(§1)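 MTT assay on H460 and PC-3 cells grown in MEM with 10% FBS. MTT was added at […] and incubated with the cells for 4 h at 37 °C. Formazan was dissolved in DMSO and absorbance read at 492 nm against a 630 nm reference. Each compound was tested three times per cell line; IC50 values are averages of two determinations.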"}, "[3]": {"biological_target": "T2, Phosphatidylinositol 4,5-bisphosphate 3-kinase catalytic subunit alpha isoform (Homo sapiens, UniProt P42336)", "T2 sequence (P42336 whole entry, canonical isoform)": "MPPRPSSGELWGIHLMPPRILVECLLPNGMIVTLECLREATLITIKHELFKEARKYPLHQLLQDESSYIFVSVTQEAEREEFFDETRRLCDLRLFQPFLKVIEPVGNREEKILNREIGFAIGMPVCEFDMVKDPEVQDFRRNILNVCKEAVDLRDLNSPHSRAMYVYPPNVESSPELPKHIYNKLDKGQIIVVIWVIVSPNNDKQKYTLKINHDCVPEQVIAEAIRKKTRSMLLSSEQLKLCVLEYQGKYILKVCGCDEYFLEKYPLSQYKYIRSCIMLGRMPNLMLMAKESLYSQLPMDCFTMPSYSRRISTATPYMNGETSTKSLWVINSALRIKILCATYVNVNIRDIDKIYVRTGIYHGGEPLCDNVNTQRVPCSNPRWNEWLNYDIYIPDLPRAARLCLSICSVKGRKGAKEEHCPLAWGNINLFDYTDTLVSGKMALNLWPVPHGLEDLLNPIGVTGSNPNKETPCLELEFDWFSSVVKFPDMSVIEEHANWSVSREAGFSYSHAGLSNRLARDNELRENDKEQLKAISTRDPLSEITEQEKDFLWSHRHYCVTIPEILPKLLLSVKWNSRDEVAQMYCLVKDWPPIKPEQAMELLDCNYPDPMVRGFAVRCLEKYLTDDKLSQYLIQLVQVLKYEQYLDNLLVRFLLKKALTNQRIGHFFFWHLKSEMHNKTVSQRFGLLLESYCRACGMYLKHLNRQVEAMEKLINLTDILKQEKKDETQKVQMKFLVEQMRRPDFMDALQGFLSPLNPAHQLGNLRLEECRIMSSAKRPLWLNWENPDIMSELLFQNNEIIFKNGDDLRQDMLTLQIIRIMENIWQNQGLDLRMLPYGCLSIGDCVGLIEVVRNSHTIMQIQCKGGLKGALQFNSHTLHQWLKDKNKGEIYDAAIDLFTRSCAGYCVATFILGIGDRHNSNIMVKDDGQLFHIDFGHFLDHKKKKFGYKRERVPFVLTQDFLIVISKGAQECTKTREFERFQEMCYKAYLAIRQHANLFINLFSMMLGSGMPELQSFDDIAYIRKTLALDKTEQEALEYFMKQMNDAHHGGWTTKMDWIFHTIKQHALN", "assay": "Inhibition of PI3K-alpha kinase (unknown origin) using ULight-4E-BP1 as substrate at 10 uM after 60 mins by luminescence assay", "details": "in the assay text read “L-alpha-phosphatidylinositol” for “ULight-4E-BP1”", "method_in_brief": "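Kinase-Glo luminescent assay with 10 nM PI3Kα protein and lipid substrate prepared in 3% octyl-glucoside. The reaction was started by adding ATP in reaction buffer and ran 60 min. It was stopped with Kinase-Glo buffer, then luminescence was read.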"}, "[4]": {"assay": "Cytotoxicity against human PC3 cells after 72 hrs by MTT assay", "assay_type": "functional, cell-based", "details": "PC-3, 72 h", "method_in_brief": "as §1"}, "[5]": {"biological_target": "T2, Phosphatidylinositol 4,5-bisphosphate 3-kinase catalytic subunit alpha isoform", "assay": "Inhibition of PI3K-alpha kinase (unknown origin) using L-alpha-phosphatidylinositol as substrate after 60 mins by luminescence assay"}, "PC-3": {"test_system": "PC-3", "assay": "Ratio of (E)-4-((2-(4,6-dimorpholino-1,3,5-triazin-2-yl)hydrazono)methyl)-2,6-dimethoxyphenol IC50 to compound IC50 for human PC3 cells", "assay_type": "functional"}, "[6]": {"biological_target": "T1, Serine/threonine-protein kinase mTOR", "assay": "Ratio of (E)-4-((2-(4,6-dimorpholino-1,3,5-triazin-2-yl)hydrazono)methyl)-2,6-dimethoxyphenol IC50 to compound IC50 for mTOR kinase (unknown origin)"}, "[7]": {"biological_target": "T2, Phosphatidylinositol 4,5-bisphosphate 3-kinase catalytic subunit alpha isoform", "assay": "Ratio of (E)-4-((2-(4,6-dimorpholino-1,3,5-triazin-2-yl)hydrazono)methyl)-2,6-dimethoxyphenol IC50 to compound IC50 for PI3K-alpha kinase (unknown origin)"}, "[8]": {"assay": "Ratio of (E)-4-((2-(4,6-dimorpholino-1,3,5-triazin-2-yl)hydrazono)methyl)-2,6-dimethoxyphenol IC50 to compound IC50 for human H460 cells", "assay_type": "functional"}}, "note": "pIC50: −log10 of the molar value.", "data": [{"smiles": "N#Cc1cccc(Cn2cc(/C=N/Nc3nc(N4CCOCC4)nc(N4CCOCC4)n3)c3ccccc32)c1", "values": [{"measurement": "pIC50", "setting": "[1]", "value": 4.78}]}, {"smiles": "O=c1c(/C=N/Nc2nc(N3CCOCC3)c3ccsc3n2)coc2ccc([N+](=O)[O-])cc12", "values": [{"measurement": "pIC50", "setting": "[2]", "value": 5.49}, {"measurement": "inhibition", "setting": "[3]", "value": 91.2, "unit": "%"}, {"measurement": "pIC50", "setting": "[4]", "value": 5.85}, {"measurement": "pIC50", "setting": "[1]", "value": 6.04}, {"measurement": "pIC50", "setting": "[5]", "value": 5.82}]}, {"smiles": "COc1cc(/C=N/Nc2nc(N3CCOCC3)nc(N3CCOCC3)n2)cc(OC)c1O", "values": [{"measurement": "pIC50", "setting": "[5]", "value": "< 5.00"}]}, {"smiles": "O=c1c(/C=N/Nc2nc(N3CCOCC3)c3sccc3n2)coc2ccc([N+](=O)[O-])cc12", "values": [{"measurement": "inhibition", "setting": "[3]", "value": 58.8, "unit": "%"}, {"measurement": "pIC50", "setting": "[4]", "value": 5.16}, {"measurement": "pIC50", "setting": "[1]", "value": 5.34}, {"measurement": "pIC50", "setting": "[5]", "value": "< 5.00"}]}, {"smiles": "Fc1cccc(Cn2cc(/C=N/Nc3nc(N4CCOCC4)c4sccc4n3)c3ccccc32)c1", "values": [{"measurement": "pIC50", "setting": "[1]", "value": "< 4.52"}]}, {"smiles": "O=C(O)c1ccc2occ(/C=N/Nc3nc(N4CCOCC4)c4ccsc4n3)c(=O)c2c1", "values": [{"measurement": "Ratio IC50", "setting": "PC-3", "value": 19.1}, {"measurement": "pIC50", "setting": "[2]", "value": 5.92}, {"measurement": "inhibition", "setting": "[3]", "value": 90.6, "unit": "%"}, {"measurement": "pIC50", "setting": "[4]", "value": 6.07}, {"measurement": "Ratio IC50", "setting": "[6]", "value": 8.6}, {"measurement": "Ratio IC50", "setting": "[7]", "value": "> 5"}, {"measurement": "pIC50", "setting": "[1]", "value": 6.80}, {"measurement": "Ratio IC50", "setting": "[8]", "value": 7.9}, {"measurement": "pIC50", "setting": "[5]", "value": 5.63}]}, {"smiles": "O=C(O)c1ccc2occ(/C=N/Nc3nc(N4CCOCC4)c4sccc4n3)c(=O)c2c1", "values": [{"measurement": "inhibition", "setting": "[3]", "value": 95, "unit": "%"}, {"measurement": "pIC50", "setting": "[4]", "value": 5.20}, {"measurement": "pIC50", "setting": "[1]", "value": 5.48}, {"measurement": "pIC50", "setting": "[5]", "value": 5.74}]}]}
